The target of series [1] is T1, C-C chemokine receptor type 4 (Homo sapiens, UniProt P51679).
T1 sequence (P51679 whole entry): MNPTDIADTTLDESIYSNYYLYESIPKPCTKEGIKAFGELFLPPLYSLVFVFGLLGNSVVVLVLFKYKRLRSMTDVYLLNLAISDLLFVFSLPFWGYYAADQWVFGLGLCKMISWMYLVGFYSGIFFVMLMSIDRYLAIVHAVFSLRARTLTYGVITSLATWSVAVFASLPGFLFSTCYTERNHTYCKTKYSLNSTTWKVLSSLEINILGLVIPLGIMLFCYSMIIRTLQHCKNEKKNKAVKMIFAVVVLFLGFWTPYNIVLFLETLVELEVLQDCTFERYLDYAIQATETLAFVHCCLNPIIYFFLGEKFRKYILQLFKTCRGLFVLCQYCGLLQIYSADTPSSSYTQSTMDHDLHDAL
Nature of the series: Antagonist activity at human CCR4 expressed in rat chem-5 cells assessed as inhibition of CCL22-induced calcium flux measured at 2.5 secs time interval for 45 secs by calcium 6 dye-based FLIPR assay. The series is classed as functional, cell-based. An outline of the steps:
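Primary calcium flux assay for CCR4 antagonism, run in the absence of serum.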
(In general: Calcium assays in cells follow changes in intracellular calcium, usually with a dye or a luminescent sensor.)

Series [2] in a line: Metabolic stability in rat hepatocytes assessed as parent compound remaining at 1 uM after 60 mins by LC-MS/MS analysis. The class given is ADME, cell-based, Hepatocyte. The note with it: read-out: Stability. An outline of the steps:
(§1)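 Hepatocytes (human or rat). Compound incubated for 60 min; value is % parent remaining.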

A short description of series [3]: Clearance in rat at 0.5 mg/kg, iv. The series is classed as ADME, organism-based. The conditions noted are these: in vivo. In outline: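 Rat in vivo PK. Single IV dose of 0.5 mg/kg; clearance in mL/min/kg.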
Series [4] in a line: Metabolic stability in human hepatocytes assessed as parent compound remaining at 1 uM after 60 mins by LC-MS/MS analysis. The series is classed as ADME, cell-based, Hepatocyte. The conditions noted are these: read-out: Stability. In outline: as §1
A short description of series [5]: Oral bioavailability in rat at 2 mg/kg. The class given is ADME, organism-based. The conditions noted are these: in vivo. In outline: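 Rat in vivo PK. Oral dose of 2 mg/kg; %F derived.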
Another series has as its target CYP3A4 (Homo sapiens, UniProt P08684). Nature of the series: Ratio of IC50 for time-dependent inhibition of CYP3A4 in human liver microsomes using midazolam hydrochloride as substrate in presence of NADPH to IC50 for time-dependent inhibition of CYP3A4 in human liver microsomes using midazolam hydrochloride as substrate absence of NADPH. The note with it: probe midazolam hydrochloride, read-out: Ratio IC50. In general terms: Liver microsomes are a subcellular fraction often used to study metabolism.

Another series deals with Cytochrome P450 2C9 (Homo sapiens, UniProt P11712). As to the kind of experiment: Inhibition of CYP2C9 in human liver microsomes using diclofenac sodium salt as substrate incubated for 20 mins in presence of NADPH by LC-MS/MS analysis. The series is classed as ADME.
Chain of Cytochrome P450 2C9 (P11712 whole entry): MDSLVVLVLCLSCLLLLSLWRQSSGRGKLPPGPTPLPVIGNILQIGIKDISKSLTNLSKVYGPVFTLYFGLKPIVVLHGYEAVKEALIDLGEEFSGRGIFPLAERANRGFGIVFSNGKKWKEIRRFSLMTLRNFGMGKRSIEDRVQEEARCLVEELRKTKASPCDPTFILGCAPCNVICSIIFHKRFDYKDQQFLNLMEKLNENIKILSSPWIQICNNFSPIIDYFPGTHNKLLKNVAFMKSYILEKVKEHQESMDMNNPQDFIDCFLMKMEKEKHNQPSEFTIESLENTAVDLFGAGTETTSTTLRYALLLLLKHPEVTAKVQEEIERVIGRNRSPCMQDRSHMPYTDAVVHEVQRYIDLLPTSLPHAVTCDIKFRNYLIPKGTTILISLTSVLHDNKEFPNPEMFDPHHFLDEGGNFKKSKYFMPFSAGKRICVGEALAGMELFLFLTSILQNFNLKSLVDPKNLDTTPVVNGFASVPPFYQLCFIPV
The target in the next series is Cytochrome P450 1A2 (Homo sapiens, UniProt P05177). Nature of the series: Inhibition of CYP1A2 in human liver microsomes using phenacetin as substrate incubated for 20 mins in presence of NADPH by LC-MS/MS analysis. The series is classed as ADME.
Chain of Cytochrome P450 1A2 (P05177 whole entry): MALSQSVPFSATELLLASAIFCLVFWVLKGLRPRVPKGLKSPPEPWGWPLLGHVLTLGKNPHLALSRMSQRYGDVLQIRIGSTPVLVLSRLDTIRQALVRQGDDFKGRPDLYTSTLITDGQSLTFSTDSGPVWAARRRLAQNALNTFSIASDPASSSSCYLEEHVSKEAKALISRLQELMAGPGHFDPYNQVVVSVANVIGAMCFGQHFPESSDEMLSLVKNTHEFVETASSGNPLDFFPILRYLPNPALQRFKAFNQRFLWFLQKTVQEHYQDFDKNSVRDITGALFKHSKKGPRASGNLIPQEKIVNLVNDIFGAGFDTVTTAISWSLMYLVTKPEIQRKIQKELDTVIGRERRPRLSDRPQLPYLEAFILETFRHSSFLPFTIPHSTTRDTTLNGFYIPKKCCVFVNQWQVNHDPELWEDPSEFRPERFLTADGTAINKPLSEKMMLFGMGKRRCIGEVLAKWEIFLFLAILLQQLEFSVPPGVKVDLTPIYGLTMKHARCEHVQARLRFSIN
The next series deals with Cytochrome P450 3A4 (Homo sapiens, UniProt P08684). Nature of the series: Inhibition of CYP3A4 in human liver microsomes using midazolam hydrochloride as substrate incubated for 20 mins in presence of NADPH by LC-MS/MS analysis. The class given is ADME.
Chain of Cytochrome P450 3A4 (P08684 whole entry): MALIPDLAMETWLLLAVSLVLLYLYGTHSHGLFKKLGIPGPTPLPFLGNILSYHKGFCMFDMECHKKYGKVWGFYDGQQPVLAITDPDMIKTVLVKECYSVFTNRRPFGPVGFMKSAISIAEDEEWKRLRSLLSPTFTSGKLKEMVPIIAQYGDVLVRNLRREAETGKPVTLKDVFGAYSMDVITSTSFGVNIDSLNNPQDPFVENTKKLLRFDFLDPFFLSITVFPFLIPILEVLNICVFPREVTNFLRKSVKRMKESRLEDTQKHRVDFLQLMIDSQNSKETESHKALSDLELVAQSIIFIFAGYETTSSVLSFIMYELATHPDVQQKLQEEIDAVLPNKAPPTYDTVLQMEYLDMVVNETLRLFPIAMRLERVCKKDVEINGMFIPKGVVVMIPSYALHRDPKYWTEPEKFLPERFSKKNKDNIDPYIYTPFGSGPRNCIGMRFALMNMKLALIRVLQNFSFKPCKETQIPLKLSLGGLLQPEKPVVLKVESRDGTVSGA
A further series deals with Cytochrome P450. As to the kind of experiment: Induction of CYP450 (unknown origin). The series is classed as ADME, protein assay. The conditions noted are these: human.
In the next series the target is Cytochrome P450 2C19 (Homo sapiens, UniProt P33261). As to the kind of experiment: Inhibition of CYP2C19 in human liver microsomes using S-mephenytoin as substrate incubated for 20 mins in presence of NADPH by LC-MS/MS analysis. The class given is ADME.
Chain of Cytochrome P450 2C19 (P33261 whole entry): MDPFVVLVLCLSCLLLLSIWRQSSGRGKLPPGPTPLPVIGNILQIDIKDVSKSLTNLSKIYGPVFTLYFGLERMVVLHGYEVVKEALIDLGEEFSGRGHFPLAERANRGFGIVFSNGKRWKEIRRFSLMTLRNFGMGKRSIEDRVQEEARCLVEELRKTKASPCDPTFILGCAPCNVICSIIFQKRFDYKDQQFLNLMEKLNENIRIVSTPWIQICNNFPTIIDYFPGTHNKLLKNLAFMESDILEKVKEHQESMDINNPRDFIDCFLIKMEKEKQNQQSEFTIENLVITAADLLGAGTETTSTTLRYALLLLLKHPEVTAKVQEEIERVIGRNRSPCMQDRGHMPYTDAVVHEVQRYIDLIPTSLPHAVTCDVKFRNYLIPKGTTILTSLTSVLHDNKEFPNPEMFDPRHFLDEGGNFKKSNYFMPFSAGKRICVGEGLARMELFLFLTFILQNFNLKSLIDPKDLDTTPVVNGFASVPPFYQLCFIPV
The target in a further series is Cytochrome P450 2D6 (Homo sapiens, UniProt P10635). Nature of the series: Inhibition of CYP2D6 in human liver microsomes using bufuralol hydrochloride salt as substrate incubated for 20 mins in presence of NADPH by LC-MS/MS analysis. The series is classed as ADME.
Chain of Cytochrome P450 2D6 (P10635 whole entry): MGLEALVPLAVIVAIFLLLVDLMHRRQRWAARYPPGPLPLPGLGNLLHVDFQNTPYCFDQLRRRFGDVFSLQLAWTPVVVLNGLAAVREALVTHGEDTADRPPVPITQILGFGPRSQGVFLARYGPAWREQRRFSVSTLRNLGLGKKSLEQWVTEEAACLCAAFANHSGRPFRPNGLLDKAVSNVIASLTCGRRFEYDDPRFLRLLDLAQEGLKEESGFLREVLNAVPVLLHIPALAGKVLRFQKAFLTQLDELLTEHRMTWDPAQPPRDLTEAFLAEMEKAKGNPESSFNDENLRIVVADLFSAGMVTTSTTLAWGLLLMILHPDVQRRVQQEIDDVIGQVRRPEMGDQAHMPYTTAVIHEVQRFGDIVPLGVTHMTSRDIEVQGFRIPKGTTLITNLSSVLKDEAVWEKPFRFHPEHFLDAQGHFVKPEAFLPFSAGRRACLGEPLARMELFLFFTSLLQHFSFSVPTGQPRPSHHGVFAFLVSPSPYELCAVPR

The results in this text go back to ChEMBL document CHEMBL4627411, “Novel Piperidinyl-Azetidines as Potent and Selective CCR4 Antagonists Elicit Antitumor Response as a Single Agent and in Combination with Checkpoint Inhibitors” (J Med Chem, 2020).

pIC50: −log10 of the molar value.

Chain of CYP3A4 (P08684 whole entry): as the sequence (P08684 whole entry) above

The pIC50 is the negative decadic logarithm of the IC50, by convention in mol/L. In the case of `C[C@H](c1ccc(Cl)cc1Cl)n1nc(C#N)c2ncc(N3CC([C@H]4CCCN(CCC(=O)O)C4)C3)nc21`, the pIC50 in series [1] is 7.33.

For `C[C@H](c1ccc(Cl)cc1Cl)n1nc(C#N)c2ncc(N3CC([C@H]4CCCN(CCC(F)(F)F)C4)C3)nc21`, the negative-log IC50 (pIC50) in series [1] was 6.43.

Take `Cc1nn([C@H](C)c2ccc(Cl)cc2Cl)c2nc(N3CC([C@H]4CCCN(CCS(C)(=O)=O)C4)C3)cnc12`: the negative logarithm of the IC50 (pIC50) in series [1] was 7.11.

With `Cc1nn([C@H](C)c2ccc(Cl)cc2Cl)c2nc(N3CC([C@H]4CCCN(CCNS(=O)(=O)C(C)C)C4)C3)cnc12`, the pIC50 in series [1] is 7.51.

For `Cc1nn([C@H](C)c2ccc(Cl)cc2Cl)c2nc(N3CC([C@H]4CCCN(CCNC(=O)C(C)C)C4)C3)cnc12`, the pIC50 in series [1] was 7.74.

As to `C[C@H](c1ccc(Cl)cc1Cl)n1nc(C#N)c2ncc(N3CC([C@H]4CCCN(CC#N)C4)C3)nc21`, in [1], the negative-log IC50 (pIC50) was 5.83.

Broadly, the clearance is the rate of elimination divided by the concentration. As a reminder, the bioavailability is the share of a dose that reaches the circulation, judged against a reference dose that is usually intravenous. Regarding `Cc1nn([C@H](C)c2ccc(Cl)cc2Cl)c2nc(N3CC([C@H]4CCCN(CCNS(C)(=O)=O)C4)C3)cnc12`, the remaining at 1 h, 1 µM is 53% in [2] and 85% in [4]. The molecule further returned a clearance in [3] of 41.6 mL/min/kg. Further, the pIC50 in series [1] is 7.54. The molecule further returned a bioavailability in series [5] of 11%.

As for `C[C@H](c1ccc(Cl)cc1Cl)n1nc(C(N)=O)c2ncc(N3CC([C@H]4CCCN(CCO)C4)C3)nc21`, the remaining at 1 h, 1 µM in [2] and in series [4] was 95% each time. In [3], the clearance turned out to be 191 mL/min/kg. Besides, the pIC50 in series [1] is 8.10. For the same molecule, in series [5], the bioavailability stood at 0%.

As for `Cc1nn([C@H](C)c2ccc(Cl)cc2Cl)c2nc(N3CC([C@H]4CCCN(CCC(F)(F)F)C4)C3)cnc12`, the negative logarithm of the IC50 (pIC50) in series [1] is 6.30.

Turning to `CC(=O)NCCN1CCC[C@H](C2CN(c3cnc4c(C)nn([C@H](C)c5ccc(Cl)cc5Cl)c4n3)C2)C1`, the remaining at 1 h, 1 µM in [2] amounted to 68%; in [4], 94%. Besides, the clearance in [3] stood at 11 mL/min/kg. In addition, the pIC50 in series [1] was 8.22. The bioavailability in series [5] was found to be 13%.

With `Cc1nn([C@H](C)c2ccc(Cl)cc2Cl)c2nc(N3CC(N4CCCCC4)C3)cnc12`, the pIC50 in [1] was below 5.30.

Turning to `C[C@H](c1ccc(Cl)cc1Cl)n1nc(C#N)c2ncc(N3CC([C@H]4CCCN(CCC#N)C4)C3)nc21`, the negative logarithm of the IC50 (pIC50) in series [1] was 7.55.

Regarding `CCOC(=O)CN1CCCC(C2CN(c3cnc4c(C)nn([C@H](C)c5ccc(Cl)cc5Cl)c4n3)C2)C1` (stereo partly drawn), the pIC50 in series [1] is 6.22.

Take `Cc1nn([C@H](C)c2ccc(Cl)cc2Cl)c2nc(N3CC([C@@H]4CCCN(CCS(N)(=O)=O)C4)C3)cnc12`: the negative-log IC50 (pIC50) in series [1] was 6.34.

Turning to `CNC(=O)c1nn([C@H](C)c2ccc(Cl)cc2Cl)c2nc(N3CC([C@H]4CCCN(CCO)C4)C3)cnc12`, the pIC50 in series [1] is 7.60.

Take `CCN1CCC(C2CN(c3cnc4c(C)nn([C@H](C)c5ccc(Cl)cc5Cl)c4n3)C2)CC1`: the pIC50 in series [1] was below 5.30.

Take `C[C@H](c1ccc(Cl)cc1Cl)n1nc(C#N)c2ncc(N3CC([C@H]4CCCN(Cc5cnc[nH]5)C4)C3)nc21`: the pIC50 in series [1] was 7.68.

`Cc1nn([C@H](C)c2ccc(Cl)cc2Cl)c2nc(N3CC([C@H]4CCCN(CCO)C4)C3)cnc12`: the remaining at 1 h, 1 µM in [2] was 62%; in series [4], 87%. Moreover, in [3], the clearance was 32.3 mL/min/kg. Moreover, the IC50 shift on CYP3A4 was found to be 2.6. The pIC50 at Cytochrome P450 2C9 is below 4.40; at Cytochrome P450 1A2 it was below 4.40; at Cytochrome P450 3A4 it was below 4.40; in series [1], 7.62; at Cytochrome P450 2C19 it was below 4.40; at Cytochrome P450 2D6, below 4.40. This molecule also gave a bioavailability in [5] of 61%. Further, in the series with Cytochrome P450, the Activity result is recorded as “Not Active”.

As for `C[C@H](c1ccc(Cl)cc1Cl)n1nc(C#N)c2ncc(N3CC([C@H]4CCCN(CC(=O)O)C4)C3)nc21`, in series [1], the pIC50 is 7.44.

As for `Cc1nn([C@H](C)c2ccc(Cl)cc2Cl)c2nc(N3CC([C@H]4CCCN(CCCC(=O)O)C4)C3)cnc12`, the negative-log IC50 (pIC50) in series [1] was 7.16.

For `Cc1nn([C@H](C)c2ccc(Cl)cc2Cl)c2nc(N3CC([C@H]4CCCN(CCC(N)=O)C4)C3)cnc12`, the pIC50 in series [1] was 7.38.

In the case of `C[C@H](c1ccc(Cl)cc1Cl)n1nc(C(=O)N(C)C)c2ncc(N3CC([C@H]4CCCN(CCO)C4)C3)nc21`, the pIC50 in series [1] is 8.05.

In the case of `Cc1nn([C@H](C)c2ccc(Cl)cc2Cl)c2nc(N3CC(C4CCCN(CCS(N)(=O)=O)C4)C3)cnc12` (stereo partly drawn), the pIC50 in series [1] was 6.92.

For the molecule `Cc1nn([C@H](C)c2ccc(Cl)cc2Cl)c2nc(N3CC([C@H]4CCCN(CCCO)C4)C3)cnc12`, in series [1], the pIC50 was 7.43.

On to `Cc1nn([C@H](C)c2ccc(Cl)cc2Cl)c2nc(N3CC(CN(C)C)C3)cnc12`, for which the pIC50 in series [1] was 5.86.

For the molecule `Cc1nn([C@H](C)c2ccc(Cl)cc2Cl)c2nc(N3CC([C@H]4CCCN(CCC(=O)O)C4)C3)cnc12`, the pIC50 in [1] is 7.04.

On to `COC(=O)NCCN1CCC[C@H](C2CN(c3cnc4c(C)nn([C@H](C)c5ccc(Cl)cc5Cl)c4n3)C2)C1`, for which the pIC50 in [1] was 7.64.

For the molecule `Cc1nn([C@H](C)c2ccc(Cl)cc2Cl)c2nc(N3CC([C@H]4CCCN(CCS(N)(=O)=O)C4)C3)cnc12`, the pIC50 in series [1] was 7.08.

As for `C[C@H](c1ccc(Cl)cc1Cl)n1nc(C(=O)O)c2ncc(N3CC([C@H]4CCCN(CCO)C4)C3)nc21`, in [1], the pIC50 was below 5.30.

`Cc1nn([C@H](C)c2ccc(Cl)cc2Cl)c2nc(N3CC([C@H]4CCCN(CCCS(C)(=O)=O)C4)C3)cnc12`: the pIC50 in series [1] is 7.66.
